The values below come from ChEMBL document CHEMBL4834426, “Antimalarial Benzimidazole Derivatives Incorporating Phenolic Mannich Base Side Chains Inhibit Microtubule and Hemozoin Formation: Structure-Activity Relationship and In Vivo Oral Efficacy Studies” (J Med Chem, 2021).

Activity calls are given as the source filed them. No cut-off for these calls is given here.

Data set [1] can be described thus: Resistance index, ratio of IC50 for antimalarial activity against asexual blood stage multi drug-resistant Plasmodium falciparum K1 to IC50 for antimalarial activity against asexual blood stage drug-sensitive Plasmodium falciparum NF54. It is filed as functional. The gist of the method:
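Resistance index is IC₅₀(K1)/IC₅₀(NF54). Both IC₅₀s came from the [³H]-hypoxanthine incorporation assay, as means of ≥2 independent experiments.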

In data set [2] the test system is Plasmodium falciparum. Description: Antiplasmodial activity against […] Plasmodium falciparum NF54 early gametocytes transfected with GFP-Luc […] at 1 uM incubated for 48 hrs by microscopy based luciferase reporter gene assay relative to control. Type of data set: functional. The procedure, abridged: (§1)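 NF54-Pfs16-GFP-Luc gametocytes, assays set up day 5 (early, stage II/III) or day 10 (late, stage IV/V). Culture at 2−3% gametocytemia, 1.5% hematocrit, 48 h drug exposure at 37 °C under 90% N₂/5% O₂/5% CO₂. Lysates mixed with luciferin; bioluminescence read with 10 s integration. Dual-point: one biological repeat in technical triplicate. Methylene blue (5 μM) reference.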

The test system of data set [3] is Plasmodium falciparum. Description: Antiplasmodial activity against […] Plasmodium falciparum NF54 late gametocytes transfected with GFP-Luc […] at 5 uM incubated for 48 hrs by microscopy based luciferase reporter gene assay relative to control. It is filed as functional. The procedure, abridged:
as §1

Data set [4] deals with Plasmodium falciparum. Description: Antiplasmodial activity against […] Plasmodium falciparum NF54 late gametocytes transfected with GFP-Luc […] at 1 uM incubated for 48 hrs by microscopy based luciferase reporter gene assay relative to control. Type of data set: functional. The gist of the method:
as §1

Data set [5] is described as follows: Metabolic stability in human liver microsomes assessed as compound remaining at 1 uM incubated for 30 mins by LC-MS/MS analysis. It is filed as ADME, Microsome. The settings on record: read-out: Stabilty. The gist of the method: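 Single-point design: 1 μM compound with 0.4 mg/mL liver microsomes in 0.1 M phosphate buffer pH 7.4 for 30 min. Quenched with ice-cold acetonitrile containing carbamazepine internal standard, centrifuged, analyzed by LC−MS/MS. Percent remaining from internal-standard-corrected peak areas at 30 min versus 0 min. Propranolol, midazolam and MMV390048 as controls.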

Data set [6] in a line: Kinetic solubility of the compound in pH 6.5 incubated for 24 hrs by HPLC-DAD analysis. Type of data set: physicochemical. As to conditions: buffer, read-out: Kinetic_solubility. The procedure, abridged:
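Miniaturized shake-flask method. 10 mM DMSO stock dried down, phosphate buffer pH 6.5 added, shaken 24 h at 25 °C. Centrifuged 3500g for 15 min; supernatant analyzed by HPLC-DAD against 10−220 μM DMSO calibration curve. Reserpine, hydrocortisone and MMV390048 as controls.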

A short description of data set [7]: Volume of distribution in Balb/c mouse at 3 mg/kg, iv measured up to 24 hrs by LC-MS/MS analysis. As to conditions: in vivo. Type of data set: ADME, organism-based. The gist of the method:
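Intravenous dosing in male Balb/c mice, fed ad libitum. Tail-vein blood sampled into heparinized tubes at 0.17, 0.5, 1, 3, 5, 7, 9 and 24 h, frozen at −80 °C. Blood extracted by acetonitrile protein precipitation with internal standard; LC−MS/MS quantitation, LOQ 2 ng/mL. Noncompartmental analysis based on curve stripping.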

Data set [8] relates to Hemozoin. Put plainly: Inhibition of beta-hematin formation […] incubated for 5 hrs by NP40 detergent-mediated assay. The procedure, abridged: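 Cell-free β-hematin formation assay in NP-40 (305.5 μM) lipid-mimic medium. Compounds from 20 mM stock serially diluted across wells, in duplicate. Hematin suspended in 1 M acetate buffer pH 4.8; plates incubated ~5 h at 37 °C. Then pyridine solution (with HEPES pH 7.4) and acetone added; absorbance at 405 nm. IC₅₀ by curve fit.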

Data set [9] has as its system Plasmodium falciparum NF54. Put plainly: Inhibition of tubulin polymerization in asexual stage (II) Plasmodium falciparum NF54 early gametocytes at 2400 nM incubated for 24 hrs by tubulin tracker Oregon Green staining method. The procedure, abridged:
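Treatment at 600 nM for asexual parasites (~1% parasitemia, 5% hematocrit, sorbitol-synchronized rings) or 2400 nM for early gametocytes (~2% gametocytemia, 2% hematocrit, 20% I/60% II/20% III). 24 h at 37 °C, 90% N₂/5% CO₂/5% O₂, DMSO <0.1%. Stained with 250 nM Tubulin Tracker Oregon Green 488 for 30 min and Hoechst (100 nM) for 10 min. PBS-washed, imaged live by confocal microscopy. Colchicine (20 μM) positive control.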

In data set [10] the test system is Plasmodium falciparum. Put plainly: Antiplasmodial activity against […] Plasmodium falciparum NF54 late gametocytes transfected with GFP-Luc […] incubated for 48 hrs by microscopy based luciferase reporter gene assay relative to control. Type of data set: functional, organism-based. The settings on record: NF54, 48 h. The gist of the method: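 Transgenic NF54-Pfs16-GFP-Luc gametocytes, read by luciferase reporter. Early assays were set up on day 5 (50% stage II/50% stage III) and late assays on day 10 (40% stage IV/60% stage V). Luciferin was added to lysates at room temperature and bioluminescence read. Methylene blue (5 μM) was the reference. Single-point screens at 1 and 5 μM used n=1 in technical triplicate. IC₅₀ came from a normalized nonlinear fit, n≥3 in triplicate.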

As for `CCNCc1cc(Cl)cc(Nc2nc3cc(F)c(F)cc3n2Cc2ccc(C(F)(F)F)cc2)c1O`, the Ratio IC50 in [1] worked out at 0.42. Besides, the inhibition at 1 µM in data set [2] turned out to be 62%; in [4], 0%. Moreover, the inhibition at 5 µM in data set [3] is 0%. Moreover, the remaining at 0.5 h, 1 µM in data set [5] was above 99%. In [6], the solubility kinetic at 24 h was below 5 µM. In data set [7], this compound came in with a Vd of 6.9 L/kg. Also, the IC50 in [8] is 18.1 µM; in [10], above 5 µM. In addition, the inhibition result in data set [9] was “Active”.
